# Measurements reported in ChEMBL document CHEMBL1156009, “Eleven amino acid glucagon-like peptide-1 receptor agonists with antidiabetic activity” (J Med Chem, 2009).
# The source made the active and inactive calls. No cut-off for these calls is given here. Square brackets hold non-standard residues; d marks the D form. Peptide text beside a SMILES is read from it. Bip(2'-Et-4'-OMe) = CCc1cc(OC)ccc1-c1ccc(C[C@H](N)C(=O)O)cc1; Bip(2'-Me) = Cc1ccccc1-c1ccc(C[C@H](N)C(=O)O)cc1; αMeF = C[C@](N)(Cc1ccccc1)C(=O)O; Aib = CC(C)(N)C(=O)O
# Tests used:
# [1] = target: T1, Glucagon-like peptide 1 receptor (Homo sapiens, UniProt P43220); experiment: Agonist activity at human GLP1R expressed in CHO cells assessed as stimulation of intracellular [3H]cAMP accumulation after 30 mins by scintillation proximity assay; assay type: functional, cell-based
# Procedure, shortened: (§1)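 CHO cells stably expressing human or mouse GLP-1R, grown in F-12 with 10% FBS plus Geneticin (0.4 mg/mL human, 1 mg/mL mouse), plated 2×10^4/well overnight. Half-log dilutions made in DMSO, then in DPBS with 0.1 mM IBMX and 0.05% BSA (final 1% DMSO). Cells exposed 30 min. cAMP read by SPA and converted to pmol via standard curve. Duplicates, at least three separate runs.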
# [2] = target: T1, Glucagon-like peptide 1 receptor; experiment: Agonist activity at human GLP1R expressed in CHO cells assessed as stimulation of intracellular [3H]cAMP accumulation at 1 to 100 nM after 30 mins by scintillation proximity assay in presence of GLP1R antagonist truncated exendin-4(9-39); assay type: functional, cell-based; procedure, shortened: as §1
# [3] = target: T1, Glucagon-like peptide 1 receptor; experiment: Displacement of [125I]GLP1 from human GLP1R expressed in CHO cells; assay type: cell-based
# T1 sequence (P43220 whole entry): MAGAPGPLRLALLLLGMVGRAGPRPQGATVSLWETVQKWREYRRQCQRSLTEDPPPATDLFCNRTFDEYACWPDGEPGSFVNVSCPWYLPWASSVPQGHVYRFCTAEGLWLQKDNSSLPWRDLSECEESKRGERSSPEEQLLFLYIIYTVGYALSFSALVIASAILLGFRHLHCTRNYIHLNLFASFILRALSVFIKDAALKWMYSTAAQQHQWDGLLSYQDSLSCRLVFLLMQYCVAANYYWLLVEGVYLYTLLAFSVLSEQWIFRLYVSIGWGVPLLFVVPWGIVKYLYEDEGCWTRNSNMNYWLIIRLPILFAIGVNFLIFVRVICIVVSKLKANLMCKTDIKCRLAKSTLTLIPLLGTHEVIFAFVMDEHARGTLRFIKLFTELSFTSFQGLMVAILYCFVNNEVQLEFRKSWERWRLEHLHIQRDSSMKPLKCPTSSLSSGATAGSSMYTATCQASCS
EC50 [1] [nM],Activity [2],Activity [3],Compound
35,–,–,COc1ccc(-c2ccc(C[C@H](NC(=O)[C@H](CC(=O)O)NC(=O)[C@H](CO)NC(=O)[C@@H](NC(=O)[C@H](Cc3ccccc3)NC(=O)[C@@H](NC(=O)CNC(=O)[C@H](CCC(=O)O)NC(=O)[C@H](C)NC(=O)[C@@H](N)Cc3cnc[nH]3)[C@@H](C)O)[C@@H](C)O)C(=O)N[C@@H](Cc3ccc(-c4ccccc4C)cc3)C(N)=O)cc2)c(C)c1
22,–,–,CCc1ccccc1-c1ccc(C[C@H](NC(=O)[C@H](CC(=O)O)NC(=O)[C@H](CO)NC(=O)[C@@H](NC(=O)[C@H](Cc2ccccc2)NC(=O)[C@@H](NC(=O)CNC(=O)[C@H](CCC(=O)O)NC(=O)[C@H](C)NC(=O)[C@@H](N)Cc2cnc[nH]2)[C@@H](C)O)[C@@H](C)O)C(=O)N[C@@H](Cc2ccc(-c3ccccc3C)cc2)C(N)=O)cc1
0.28,–,–,CCc1cc(OC)ccc1-c1ccc(C[C@H](NC(=O)[C@H](CC(=O)O)NC(=O)[C@H](CO)NC(=O)[C@@H](NC(=O)[C@](C)(Cc2ccccc2)NC(=O)[C@@H](NC(=O)CNC(=O)[C@H](CCC(=O)O)NC(=O)C(C)(C)NC(=O)[C@@H](N)Cc2cnc[nH]2)[C@@H](C)O)[C@@H](C)O)C(=O)N[C@@H](Cc2ccc(-c3ccccc3C)cc2)C(N)=O)cc1 (H-H[Aib]EGT[αMeF]TSD[Bip(2'-Et-4'-OMe)][Bip(2'-Me)]-NH2)
93,–,–,CCCc1ccccc1-c1ccc(C[C@H](NC(=O)[C@H](CC(=O)O)NC(=O)[C@H](CO)NC(=O)[C@@H](NC(=O)[C@H](Cc2ccccc2)NC(=O)[C@@H](NC(=O)CNC(=O)[C@H](CCC(=O)O)NC(=O)[C@H](C)NC(=O)[C@@H](N)Cc2cnc[nH]2)[C@@H](C)O)[C@@H](C)O)C(=O)N[C@@H](Cc2ccc(-c3ccccc3C)cc2)C(N)=O)cc1
87,–,–,Cc1cccc(-c2ccc(C[C@H](NC(=O)[C@H](Cc3ccc(-c4ccccc4C)cc3)NC(=O)[C@H](CC(=O)O)NC(=O)[C@H](CO)NC(=O)[C@@H](NC(=O)[C@H](Cc3ccccc3)NC(=O)[C@@H](NC(=O)CNC(=O)[C@H](CCC(=O)O)NC(=O)[C@H](C)NC(=O)[C@@H](N)Cc3cnc[nH]3)[C@@H](C)O)[C@@H](C)O)C(N)=O)cc2)c1
545,inactive,Active,C[C@H](NC(=O)[C@@H](N)Cc1cnc[nH]1)C(=O)N[C@@H](CCC(=O)O)C(=O)NCC(=O)N[C@H](C(=O)N[C@@H](Cc1ccccc1)C(=O)N[C@H](C(=O)N[C@@H](CO)C(=O)N[C@@H](CC(=O)O)C(=O)N[C@@H](Cc1ccc(-c2ccccc2)cc1)C(=O)N[C@@H](Cc1ccc(-c2ccccc2)cc1)C(N)=O)[C@@H](C)O)[C@@H](C)O
480,–,–,Cc1ccccc1-c1ccc(C[C@H](NC(=O)[C@H](Cc2ccc(-c3ccccc3)cc2)NC(=O)[C@H](CC(=O)O)NC(=O)[C@H](CO)NC(=O)[C@@H](NC(=O)[C@H](Cc2ccccc2)NC(=O)[C@@H](NC(=O)CNC(=O)[C@H](CCC(=O)O)NC(=O)[C@H](C)NC(=O)[C@@H](N)Cc2cnc[nH]2)[C@@H](C)O)[C@@H](C)O)C(N)=O)cc1
2.4,–,–,CCc1cc(OC)ccc1-c1ccc(C[C@H](NC(=O)[C@H](CC(=O)O)NC(=O)[C@H](CO)NC(=O)[C@@H](NC(=O)[C@](C)(Cc2ccccc2)NC(=O)[C@@H](NC(=O)CNC(=O)[C@H](CCC(=O)O)NC(=O)[C@H](C)NC(=O)[C@@H](N)Cc2cnc[nH]2)[C@@H](C)O)[C@@H](C)O)C(=O)N[C@@H](Cc2ccc(-c3ccccc3C)cc2)C(N)=O)cc1 (H-HAEGT[αMeF]TSD[Bip(2'-Et-4'-OMe)][Bip(2'-Me)]-NH2)
7,–,–,CCc1cc(OC)ccc1-c1ccc(C[C@H](NC(=O)[C@H](CC(=O)O)NC(=O)[C@H](CO)NC(=O)[C@@H](NC(=O)[C@H](Cc2ccccc2)NC(=O)[C@@H](NC(=O)CNC(=O)[C@H](CCC(=O)O)NC(=O)[C@H](C)NC(=O)[C@@H](N)Cc2cnc[nH]2)[C@@H](C)O)[C@@H](C)O)C(=O)N[C@@H](Cc2ccc(-c3ccccc3C)cc2)C(N)=O)cc1
430,–,–,C[C@H](NC(=O)[C@@H](N)Cc1cnc[nH]1)C(=O)N[C@@H](CCC(=O)O)C(=O)NCC(=O)N[C@H](C(=O)N[C@@H](Cc1ccccc1)C(=O)N[C@H](C(=O)N[C@@H](CO)C(=O)N[C@@H](CC(=O)O)C(=O)N[C@@H](Cc1ccc(-c2ccccc2)cc1)C(=O)N[C@@H](Cc1ccc(-c2ccc(F)cc2)cc1)C(N)=O)[C@@H](C)O)[C@@H](C)O
215,–,–,Cc1cccc(-c2ccc(C[C@H](NC(=O)[C@H](Cc3ccc(-c4ccccc4)cc3)NC(=O)[C@H](CC(=O)O)NC(=O)[C@H](CO)NC(=O)[C@@H](NC(=O)[C@H](Cc3ccccc3)NC(=O)[C@@H](NC(=O)CNC(=O)[C@H](CCC(=O)O)NC(=O)[C@H](C)NC(=O)[C@@H](N)Cc3cnc[nH]3)[C@@H](C)O)[C@@H](C)O)C(N)=O)cc2)c1
148,–,–,Cc1ccccc1-c1ccc(C[C@H](NC(=O)[C@H](Cc2ccc(-c3ccccc3C)cc2)NC(=O)[C@H](CC(=O)O)NC(=O)[C@H](CO)NC(=O)[C@@H](NC(=O)[C@H](Cc2ccccc2)NC(=O)[C@@H](NC(=O)CNC(=O)[C@H](CCC(=O)O)NC(=O)[C@H](C)NC(=O)[C@@H](N)Cc2cnc[nH]2)[C@@H](C)O)[C@@H](C)O)C(N)=O)cc1
270,–,–,Cc1ccc(-c2ccc(C[C@H](NC(=O)[C@H](Cc3ccc(-c4ccccc4)cc3)NC(=O)[C@H](CC(=O)O)NC(=O)[C@H](CO)NC(=O)[C@@H](NC(=O)[C@H](Cc3ccccc3)NC(=O)[C@@H](NC(=O)CNC(=O)[C@H](CCC(=O)O)NC(=O)[C@H](C)NC(=O)[C@@H](N)Cc3cnc[nH]3)[C@@H](C)O)[C@@H](C)O)C(N)=O)cc2)cc1
> 10000,–,–,C[C@H](NC(=O)[C@@H](N)Cc1cnc[nH]1)C(=O)N[C@@H](CCC(=O)O)C(=O)NCC(=O)N[C@H](C(=O)N[C@@H](Cc1ccccc1)C(=O)N[C@H](C(=O)N[C@@H](CO)C(=O)N[C@@H](CC(=O)O)C(=O)N[C@@H](Cc1ccc(-c2ccccc2)cc1)C(=O)N[C@@H](Cc1ccc(-c2ccccc2)cc1)C(=O)O)[C@@H](C)O)[C@@H](C)O
390,–,–,COc1ccc(-c2ccc(C[C@H](NC(=O)[C@H](Cc3ccc(-c4ccccc4)cc3)NC(=O)[C@H](CC(=O)O)NC(=O)[C@H](CO)NC(=O)[C@@H](NC(=O)[C@H](Cc3ccccc3)NC(=O)[C@@H](NC(=O)CNC(=O)[C@H](CCC(=O)O)NC(=O)[C@H](C)NC(=O)[C@@H](N)Cc3cnc[nH]3)[C@@H](C)O)[C@@H](C)O)C(N)=O)cc2)cc1
27,–,–,CCc1ccccc1-c1ccc(C[C@H](NC(=O)[C@H](CC(=O)O)NC(=O)[C@H](CO)NC(=O)[C@@H](NC(=O)[C@H](Cc2ccccc2)NC(=O)[C@@H](NC(=O)CNC(=O)[C@H](CCC(=O)O)NC(=O)[C@H](C)NC(=O)[C@@H](N)Cc2cnc[nH]2)[C@@H](C)O)[C@@H](C)O)C(=O)N[C@@H](Cc2ccc(-c3ccccc3)cc2)C(N)=O)cc1
965,–,–,COc1cccc(-c2ccc(C[C@H](NC(=O)[C@H](CC(=O)O)NC(=O)[C@H](CO)NC(=O)[C@@H](NC(=O)[C@H](Cc3ccccc3)NC(=O)[C@@H](NC(=O)CNC(=O)[C@H](CCC(=O)O)NC(=O)[C@H](C)NC(=O)[C@@H](N)Cc3cnc[nH]3)[C@@H](C)O)[C@@H](C)O)C(=O)N[C@@H](Cc3ccc(-c4ccccc4C)cc3)C(N)=O)cc2)c1
> 10000,–,–,C[C@H](NC(=O)[C@@H](N)Cc1cnc[nH]1)C(=O)N[C@@H](CCC(=O)O)C(=O)NCC(=O)N[C@H](C(=O)N[C@@H](Cc1ccccc1)C(=O)N[C@H](C(=O)N[C@@H](CO)C(=O)N[C@@H](CC(=O)O)C(=O)N[C@@H](Cc1ccc(-c2ccccc2)cc1)C(N)=O)[C@@H](C)O)[C@@H](C)O
787,–,–,C[C@H](NC(=O)[C@@H](N)Cc1cnc[nH]1)C(=O)N[C@@H](CCC(=O)O)C(=O)NCC(=O)N[C@H](C(=O)N[C@@H](Cc1ccccc1)C(=O)N[C@H](C(=O)N[C@@H](CO)C(=O)N[C@@H](CC(=O)O)C(=O)N[C@@H](Cc1ccc(-c2ccccc2)cc1)C(=O)N[C@@H](Cc1ccc(-c2ccccc2)cc1)C(=O)N[C@@H](Cc1ccc(-c2ccccc2)cc1)C(N)=O)[C@@H](C)O)[C@@H](C)O
95,–,–,Cc1ccc(-c2ccc(C[C@H](NC(=O)[C@H](Cc3ccc(-c4ccccc4C)cc3)NC(=O)[C@H](CC(=O)O)NC(=O)[C@H](CO)NC(=O)[C@@H](NC(=O)[C@H](Cc3ccccc3)NC(=O)[C@@H](NC(=O)CNC(=O)[C@H](CCC(=O)O)NC(=O)[C@H](C)NC(=O)[C@@H](N)Cc3cnc[nH]3)[C@@H](C)O)[C@@H](C)O)C(N)=O)cc2)cc1
